Test results published in ChEMBL document CHEMBL1121790, “Proposed dopaminergic pharmacophore of lergotrile, pergolide, and related ergot alkaloid derivatives” (1981).
Active and inactive are the calls of the source. The rule behind the calls is not given here.

Legend:
Felis catus [1] = assay: Compound was tested for neuronal inhibition of postganglionic cardio accelerator nerve stimulation in anaesthetized cat at 2 Hz frequency at 10 mg/kg; assay type: functional; conditions: Heart
Method in brief: (§1)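 Cats anaesthetised with pentobarbital sodium (30 mg/kg, intrathorax); arterial pressure recorded from right femoral artery. Postganglionic cardioaccelerator nerve stimulated at 2 Hz, 5 ms pulses, supramaximal voltage, 20-30 s trains. After stable controls, compound given iv in doses spaced 0.48 log units; inhibition of stimulation-induced tachycardia measured. Haloperidol 100 μg iv at end, inhibition redetermined. ID50 by probit analysis.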

Felis catus [2] = assay: Compound was tested for percentage decrease in mean arterial blood pressure at 30 mg/kg in anaesthetized cat; assay type: functional, Artery
Method in brief: (§2)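 Pentobarbital sodium (30 mg/kg, intrathorax) anaesthetised cats; arterial pressure from right femoral artery via pressure transducer. Compound given iv, doses spaced 0.48 log units. Change in mean arterial pressure (increase, i.e. transient primary pressor phase, and decrease) and in resting heart rate expressed as % of resting control; resting pressure (mmHg) and heart rate (beats/min) also recorded.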

Felis catus [3] = assay: Compound was tested for neuronal inhibition of postganglionic cardio accelerator nerve stimulation in anaesthetized cat at 2 Hz frequency at 30 mg/kg; assay type: functional; conditions: Heart; method in brief: as §1
Felis catus [4] = assay: Compound was tested for percentage increase in mean arterial blood pressure at 30 mg/kg in anaesthetized cat; assay type: functional, Artery; method in brief: as §2
Felis catus [5] = assay: Compound was tested for neuronal inhibition of postganglionic cardio accelerator nerve stimulation in anaesthetized cat at 2 Hz frequency at 3 mg/kg; assay type: functional; conditions: Heart; method in brief: as §1
Felis catus [6] = assay: Potency relative to apomorphine at 3 mg/kg in anaesthetized cat; assay type: functional
Felis catus [7] = assay: Compound was tested for percentage decrease in mean arterial blood pressure at 3 mg/kg in anaesthetized cat; assay type: functional, Artery; method in brief: as §2
Felis catus [8] = assay: Sympathetic neuronal inhibiting activity in anaesthetized cat 3 at mg/kg; assay type: functional; conditions: Sympathetic neuron, read-out: ID50 (the source's name); method in brief: as §1
Felis catus [9] = assay: Compound was tested for percentage decrease in heart rate at 10 mg/kg in anaesthetized cat; assay type: functional; method in brief: as §2
Felis catus [10] = assay: Compound was tested for inhibitory effect reversed by haloperidol (100 ug/kg) at 3 mg/kg in anaesthetized cat; yes; assay type: functional, organism-based; set-up: dose 3 mg/kg
Method in brief: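 Pentobarbital sodium (30 mg/kg) anaesthetised cats; arterial pressure recorded from the right femoral artery. Postganglionic cardioaccelerator nerve stimulated at 2 Hz with 5 ms pulses at supramaximal voltage, in 20-30 s trains. After stable controls, compound was given iv in doses spaced at 0.48 log intervals. Haloperidol (100 μg/kg iv) was then given and inhibition of nerve-evoked tachycardia redetermined.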

Felis catus [11] = assay: Compound was tested for percentage increase in mean arterial blood pressure at 10 mg/kg in anaesthetized cat; assay type: functional, Artery; method in brief: as §2
Felis catus [12] = assay: Compound was tested for percentage decrease in heart rate at 30 mg/kg in anaesthetized cat; assay type: functional; method in brief: as §2
Felis catus [13] = assay: Compound was tested for percentage decrease in mean arterial blood pressure at 10 mg/kg in anaesthetized cat (resting mean arterial pressure (mmHg)); assay type: functional, Artery; method in brief: as §2
Felis catus [14] = assay: Compound was tested for percentage increase in mean arterial blood pressure at 3 mg/kg in anaesthetized cat; assay type: functional, Artery; method in brief: as §2
Felis catus [15] = assay: Compound was tested for percentage decrease in heart rate at 3 mg/kg in anaesthetized cat; assay type: functional; method in brief: as §2
Felis catus [16] = assay: Compound was tested for percentage decrease in mean arterial blood pressure at 100 mg/kg in anaesthetized cat; assay type: functional, Artery; method in brief: as §2
Felis catus [17] = assay: Compound was tested for neuronal inhibition of postganglionic cardio accelerator nerve stimulation in anaesthetized cat at 2 Hz frequency at 100 mg/kg; assay type: functional; conditions: Heart; method in brief: as §1
Felis catus [18] = assay: Compound was tested for percentage decrease in heart rate at 100 mg/kg in anaesthetized cat; assay type: functional; method in brief: as §2
Felis catus [19] = assay: Compound was tested for percentage decrease in mean arterial blood pressure at 300 mg/kg in anaesthetized cat; assay type: functional, Artery; method in brief: as §2
Felis catus [20] = assay: Compound was tested for percentage decrease in heart rate at 300 mg/kg in anaesthetized cat; assay type: functional; method in brief: as §2
Felis catus [21] = assay: Sympathetic neuronal inhibiting activity in anaesthetized cat at 30 mg/kg; assay type: functional; conditions: Sympathetic neuron, read-out: ID50 (the source's name); method in brief: as §1
Felis catus [22] = assay: Compound was tested for inhibitory effect reversed by haloperidol (100 ug/kg) at […] in anaesthetized cat; Yes; assay type: functional, organism-based; method in brief: as §1
Felis catus [23] = assay: Potency relative to apomorphine at 30 mg/kg in anaesthetized cat; assay type: functional
Felis catus [24] = assay: Compound was tested for neuronal inhibition of postganglionic cardio accelerator nerve stimulation in anaesthetized cat at 2 Hz frequency at 300 mg/kg; assay type: functional; conditions: Heart; method in brief: as §1
Felis catus [25] = assay: Compound was tested for percentage increase in mean arterial blood pressure at 300 mg/kg in anaesthetized cat; assay type: functional, Artery; method in brief: as §2
Felis catus [26] = assay: Compound was tested for percentage decrease in heart rate at […] in anaesthetized cat (resting heart rate (beats/min)); assay type: functional; method in brief: as §2
Felis catus [27] = assay: Compound was tested for percentage increase in mean arterial blood pressure at 100 mg/kg in anaesthetized cat; assay type: functional, Artery; method in brief: as §2
Felis catus [28] = assay: Compound was tested for percentage decrease in mean arterial blood pressure at 100 mg/kg in anaesthetized cat (resting mean arterial pressure (mmHg)); assay type: functional, Artery; method in brief: as §2
Felis catus [29] = assay: Sympathetic neuronal inhibiting activity in anaesthetized cat 30 at mg/kg; 0.12-0.33; assay type: functional; conditions: Sympathetic neuron, read-out: ID50 (the source's name); method in brief: as §1
Felis catus [30] = assay: Potency relative to apomorphine at […] in anaesthetized cat; 0.07-0.33; assay type: functional

## CCCN1C[C@H](CSC)C[C@@H]2c3cccc4[nH]cc(c34)C[C@H]21 [PERGOLIDE]
Felis catus [1]
  inhibition in vivo at 10 mg/kg: 59%
Felis catus [2]
  Decrease: 6%
Felis catus [3]
  inhibition in vivo at 30 mg/kg: 80%
Felis catus [4]
  Increase: 52%
Felis catus [5]
  inhibition in vivo at 3 mg/kg: 23%
Felis catus [6]
  Ratio: 1.13
Felis catus [7]
  Decrease: 5%
Felis catus [8]
  ED50: 0.02 µmol/kg
Felis catus [9]
  Decrease: 59%
Felis catus [10]
  Inhibitory effect: Active
Felis catus [11]
  Increase: 15%
Felis catus [12]
  Decrease: 80%
Felis catus [13]
  Decrease: 8%
Felis catus [14]
  Increase: 5%
Felis catus [15]
  Decrease: 23%

## CN1C[C@H](CC#N)C[C@@H]2c3cccc4[nH]c(Cl)c(c34)C[C@H]21 [LERGOTRILE]
Felis catus [2]
  Decrease: 22%
Felis catus [16]
  Decrease: 34%
Felis catus [3]
  inhibition in vivo at 30 mg/kg: 21%
Felis catus [17]
  inhibition in vivo at 100 mg/kg: 57%
Felis catus [18]
  Decrease: 10%
Felis catus [19]
  Decrease: 38%
Felis catus [20]
  Decrease: 12%
Felis catus [21]
  ED50: 0.27 µmol/kg
Felis catus [22]
  Inhibitory effect: Yes
Felis catus [12]
  Decrease: 11%
Felis catus [23]
  Ratio: 0.08
Felis catus [24]
  inhibition in vivo at 300 mg/kg: 69%

## CNCCc1cccc2[nH]ccc12
Felis catus [25]
  Increase: 41%
Felis catus [2]
  Decrease: 11%
Felis catus [26]
  Decrease: 12%
Felis catus [3]
  inhibition in vivo at 30 mg/kg: 29%
Felis catus [17]
  inhibition in vivo at 100 mg/kg: 60%
Felis catus [27]
  Increase: 16%
Felis catus [28]
  Decrease: 18%
Felis catus [4]
  Increase: 6%
Felis catus [19]
  Decrease: 10%
Felis catus [20]
  Decrease: 10%
Felis catus [22]
  Inhibitory effect: Yes
Felis catus [12]
  Decrease: 7%
Felis catus [29]
  ED50: 0.22 µmol/kg
Felis catus [30]
  Ratio: 0.14
Felis catus [24]
  inhibition in vivo at 300 mg/kg: 77%
